Laboratory results as given in ChEMBL document CHEMBL4177603 (Bioorg Med Chem Lett, 2017).

How the values were obtained:
[1] = Intrinsic clearance in human liver microsomes; assay type: ADME, microsome; settings: read-out: CLH
[2] = molecular target: Peroxisome proliferator-activated receptor gamma (Homo sapiens) (UniProt P37231); test: Displacement of [3H]rosiglitazone from recombinant human PPARgamma at 10 uM after 120 mins by scintillation counting method
[3] = Unbound clearance in dog plasma at 0.3 mg/kg, iv via infusion for 0.5 hrs; assay type: ADME, organism-based, Canis lupus familiaris; settings: in vivo
[4] = Protein binding in rat plasma assessed as fraction unbound at 2 uM; assay type: ADME, cell-free
Homo sapiens = organism: Homo sapiens; test: Inhibition of GABA-A receptor benzodiazepine site (unknown origin) at 10 uM by radioligand binding assay relative to control
[5] = molecular target: Acetylcholinesterase (Homo sapiens) (UniProt P22303); test: Inhibition of recombinant human AChE at 10 uM using acetylthiocholine as substrate measured after 30 mins by spectrophotometric method relative to control
[6] = molecular target: D(1A) dopamine receptor (Homo sapiens) (UniProt P21728); test: Agonist activity at recombinant human D1 receptor expressed in CHOK1 cells assessed as increase in cAMP accumulation at 10 uM after 30 mins by HTRF assay relative to control; assay type: functional, cell-based
[7] = molecular target: Glutamate NMDA receptor (Rattus norvegicus) (UniProt P35439+Q00959+Q00960+Q00961+Q62645+Q8VHN2+Q9R1M7); test: Displacement of [3H]CGP 39653 from rat brain NMDA receptor at 10 uM after 60 mins by scintillation counting method
[8] = molecular target: Cannabinoid receptor 1 (Homo sapiens) (UniProt P21554); test: Displacement of [3H]CP 55940 from recombinant human CB1 receptor at 10 uM after 120 mins by scintillation counting method
[9] = molecular target: 5-hydroxytryptamine receptor 2B (Homo sapiens) (UniProt P41595); test: Agonist activity at human 5-HT2B receptor expressed in CHOK1 cells assessed as increase in IP1 accumulation at 10 uM measured after 30 mins by HTRF method relative to control; assay type: functional, cell-based
Cytochrome P450 2C8 = Cytochrome P450 2C8 (Homo sapiens, UniProt P10632); test: Inhibition of CYP2C8 (unknown origin); assay type: ADME
[10] = molecular target: Delta-type opioid receptor (Homo sapiens) (UniProt P41143); test: Agonist activity at human DOR expressed in Chem1 cells assessed as increase in calcium flux at 10 uM by fluorimetric method relative to control; assay type: functional, cell-based
[11] = molecular target: Sodium-dependent serotonin transporter (Homo sapiens) (UniProt P31645); test: Displacement of [3H]imipramine from recombinant human […] at 10 uM after 60 mins by scintillation counting method
[12] = molecular target: Tyrosine-protein kinase Lck (Homo sapiens) (UniProt P06239); test: Inhibition of recombinant human LCK at 10 uM using Ulight-Poly GAT[EAY(1:1:1)]n as substrate after 10 mins by LANCE assay
[13] = molecular target: Type-1 angiotensin II receptor (Homo sapiens) (UniProt P30556); test: Antagonist activity at recombinant human AT1 receptor expressed in HEK293 cells assessed as inhibition of angiotensin2-induced calcium flux at 10 uM by spectrophotometric method relative to control; assay type: functional, cell-based
[14] = molecular target: T1, Muscarinic acetylcholine receptor M1 (Homo sapiens) (UniProt P11229); test: Antagonist activity at human M1 receptor expressed in CHOK1 cells assessed as inhibition of acetylcholine-induced calcium flux at 10 uM by fluorimetric method relative to control; assay type: functional, cell-based
T1 sequence (whole entry): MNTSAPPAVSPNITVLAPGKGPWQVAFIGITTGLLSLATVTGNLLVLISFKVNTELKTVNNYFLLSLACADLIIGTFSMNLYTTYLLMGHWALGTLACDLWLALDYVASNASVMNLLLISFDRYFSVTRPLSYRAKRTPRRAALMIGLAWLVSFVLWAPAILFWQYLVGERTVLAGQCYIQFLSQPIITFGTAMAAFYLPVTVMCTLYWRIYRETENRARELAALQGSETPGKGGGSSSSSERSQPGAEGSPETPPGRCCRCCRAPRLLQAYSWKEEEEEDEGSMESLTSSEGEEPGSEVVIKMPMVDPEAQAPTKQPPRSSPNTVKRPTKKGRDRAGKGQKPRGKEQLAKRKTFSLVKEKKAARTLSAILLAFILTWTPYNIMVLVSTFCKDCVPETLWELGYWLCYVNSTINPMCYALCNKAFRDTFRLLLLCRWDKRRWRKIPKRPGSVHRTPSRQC

[15] = molecular target: Mu-type opioid receptor (Homo sapiens) (UniProt P35372); test: Agonist activity at recombinant human MOR expressed in CHOK1 cells assessed as increase in cAMP accumulation at 10 uM measured after 10 mins by HTRF assay relative to control; assay type: functional, cell-based
[16] = molecular target: T1, Muscarinic acetylcholine receptor M1 (Homo sapiens); test: Agonist activity at human M1 receptor expressed in CHOK1 cells assessed as increase in calcium flux at 10 uM by fluorimetric method relative to control; assay type: functional, cell-based
[17] = molecular target: Kappa-type opioid receptor (Homo sapiens) (UniProt P41145); test: Agonist activity at human KOR assessed as increase in calcium flux at 10 uM by fluorimetric method relative to control; assay type: functional
[18] = molecular target: Androgen receptor (Homo sapiens) (UniProt P10275); test: Displacement of [3H]methyltrienolone from human androgen receptor at 10 uM after 1440 mins by scintillation counting method
[19] = Clearance in iv dosed mouse blood; assay type: ADME, organism-based; settings: whole blood
Summary of the method: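 Blood clearance was calculated from the measured plasma clearance and the measured blood:plasma ratio.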

[20] = molecular target: T2, Alpha-1A adrenergic receptor (Homo sapiens) (UniProt P35348); test: Agonist activity at recombinant human alpha1a receptor expressed in CHOK1 cells assessed as increase in calcium flux at 10 uM by fluorescence assay relative to control; assay type: functional, cell-based
T2 sequence (whole entry): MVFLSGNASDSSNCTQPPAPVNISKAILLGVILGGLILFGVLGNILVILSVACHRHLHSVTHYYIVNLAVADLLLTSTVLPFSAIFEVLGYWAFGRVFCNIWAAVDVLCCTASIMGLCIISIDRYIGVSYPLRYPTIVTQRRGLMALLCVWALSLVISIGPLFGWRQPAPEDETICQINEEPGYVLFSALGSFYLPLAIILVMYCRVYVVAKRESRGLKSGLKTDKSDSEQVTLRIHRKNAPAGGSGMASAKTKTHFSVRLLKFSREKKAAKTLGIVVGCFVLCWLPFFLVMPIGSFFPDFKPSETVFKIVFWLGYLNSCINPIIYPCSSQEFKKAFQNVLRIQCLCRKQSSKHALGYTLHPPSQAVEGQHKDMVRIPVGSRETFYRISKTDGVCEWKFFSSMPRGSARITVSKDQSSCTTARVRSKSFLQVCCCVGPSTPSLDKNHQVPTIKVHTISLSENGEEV

[21] = molecular target: High affinity choline transporter 1 (Homo sapiens) (UniProt Q9GZV3); test: Displacement of [3H]hemicholinium-3 from recombinant human choline transporter at 10 uM after 60 mins by scintillation counting method
[22] = molecular target: Histamine H1 receptor (Homo sapiens) (UniProt P35367); test: Displacement of [3H]pyrilamine from recombinant human H1 receptor at 10 uM after 60 mins by scintillation counting method
[23] = molecular target: Histamine H2 receptor (Homo sapiens) (UniProt P25021); test: Agonist activity at recombinant human H2 receptor expressed in CHOK1 cells assessed as increase in cAMP accumulation at 10 uM measured after 30 mins by HTRF assay relative to control; assay type: functional, cell-based
Chain of Histamine H2 receptor (Homo sapiens) (P25021 whole entry): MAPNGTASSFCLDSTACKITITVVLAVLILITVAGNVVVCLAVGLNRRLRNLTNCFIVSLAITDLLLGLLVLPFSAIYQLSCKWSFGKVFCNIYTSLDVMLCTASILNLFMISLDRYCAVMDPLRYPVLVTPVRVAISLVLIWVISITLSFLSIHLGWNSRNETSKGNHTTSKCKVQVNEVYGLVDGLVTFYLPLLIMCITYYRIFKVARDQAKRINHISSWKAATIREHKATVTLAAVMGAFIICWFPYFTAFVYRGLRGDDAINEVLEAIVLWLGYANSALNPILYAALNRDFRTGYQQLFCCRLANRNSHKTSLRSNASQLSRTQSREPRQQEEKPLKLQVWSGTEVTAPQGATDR

Chain of Delta-type opioid receptor (Homo sapiens) (P41143 whole entry): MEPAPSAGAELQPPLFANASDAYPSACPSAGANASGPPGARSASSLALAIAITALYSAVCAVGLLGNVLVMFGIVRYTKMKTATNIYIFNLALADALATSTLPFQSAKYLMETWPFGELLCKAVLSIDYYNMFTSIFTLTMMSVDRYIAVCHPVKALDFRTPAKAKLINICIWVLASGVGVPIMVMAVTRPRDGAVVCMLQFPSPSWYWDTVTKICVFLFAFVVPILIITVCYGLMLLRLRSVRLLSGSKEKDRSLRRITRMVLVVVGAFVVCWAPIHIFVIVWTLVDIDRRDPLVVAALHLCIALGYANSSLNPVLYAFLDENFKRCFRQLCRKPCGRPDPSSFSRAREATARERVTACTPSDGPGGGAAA
Chain of Cytochrome P450 2C8 (P10632 whole entry): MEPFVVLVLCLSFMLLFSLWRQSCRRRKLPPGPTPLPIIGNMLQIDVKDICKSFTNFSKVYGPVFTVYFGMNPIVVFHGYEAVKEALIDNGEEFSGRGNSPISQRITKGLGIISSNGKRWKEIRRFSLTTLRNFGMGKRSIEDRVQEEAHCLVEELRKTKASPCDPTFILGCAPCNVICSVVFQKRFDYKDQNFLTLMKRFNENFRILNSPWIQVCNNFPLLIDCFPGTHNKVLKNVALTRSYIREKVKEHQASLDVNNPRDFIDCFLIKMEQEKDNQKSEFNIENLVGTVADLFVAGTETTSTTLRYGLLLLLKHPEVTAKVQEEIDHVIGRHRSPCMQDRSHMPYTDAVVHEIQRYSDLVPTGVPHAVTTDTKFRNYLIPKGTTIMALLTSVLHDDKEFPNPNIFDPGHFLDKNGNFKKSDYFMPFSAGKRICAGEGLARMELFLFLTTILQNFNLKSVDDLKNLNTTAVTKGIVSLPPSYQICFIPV
Chain of 5-hydroxytryptamine receptor 2B (Homo sapiens) (P41595 whole entry): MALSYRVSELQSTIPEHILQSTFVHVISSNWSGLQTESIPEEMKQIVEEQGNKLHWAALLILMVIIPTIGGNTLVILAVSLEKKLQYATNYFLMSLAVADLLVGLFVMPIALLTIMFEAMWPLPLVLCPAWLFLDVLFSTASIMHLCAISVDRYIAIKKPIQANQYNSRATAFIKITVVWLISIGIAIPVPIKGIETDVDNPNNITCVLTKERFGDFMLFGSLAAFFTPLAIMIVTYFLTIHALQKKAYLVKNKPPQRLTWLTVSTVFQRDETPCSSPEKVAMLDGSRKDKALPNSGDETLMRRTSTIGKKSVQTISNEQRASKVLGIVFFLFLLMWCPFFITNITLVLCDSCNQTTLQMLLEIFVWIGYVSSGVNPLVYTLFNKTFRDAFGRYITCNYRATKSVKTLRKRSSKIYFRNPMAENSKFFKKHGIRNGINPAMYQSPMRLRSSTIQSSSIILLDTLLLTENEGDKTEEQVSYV
Chain of D(1A) dopamine receptor (Homo sapiens) (P21728 whole entry): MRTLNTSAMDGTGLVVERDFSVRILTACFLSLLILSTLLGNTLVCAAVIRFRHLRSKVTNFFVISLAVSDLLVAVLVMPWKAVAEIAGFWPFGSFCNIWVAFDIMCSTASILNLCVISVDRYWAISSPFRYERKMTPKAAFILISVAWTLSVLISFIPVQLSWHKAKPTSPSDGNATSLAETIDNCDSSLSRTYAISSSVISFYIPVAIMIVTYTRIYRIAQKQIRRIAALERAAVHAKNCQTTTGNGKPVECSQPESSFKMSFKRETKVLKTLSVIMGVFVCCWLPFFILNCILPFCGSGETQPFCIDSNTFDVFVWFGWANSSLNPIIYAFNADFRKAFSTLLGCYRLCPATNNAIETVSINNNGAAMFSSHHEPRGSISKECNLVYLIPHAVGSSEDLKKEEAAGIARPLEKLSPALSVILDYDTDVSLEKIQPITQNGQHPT
Chain of Histamine H1 receptor (Homo sapiens) (P35367 whole entry): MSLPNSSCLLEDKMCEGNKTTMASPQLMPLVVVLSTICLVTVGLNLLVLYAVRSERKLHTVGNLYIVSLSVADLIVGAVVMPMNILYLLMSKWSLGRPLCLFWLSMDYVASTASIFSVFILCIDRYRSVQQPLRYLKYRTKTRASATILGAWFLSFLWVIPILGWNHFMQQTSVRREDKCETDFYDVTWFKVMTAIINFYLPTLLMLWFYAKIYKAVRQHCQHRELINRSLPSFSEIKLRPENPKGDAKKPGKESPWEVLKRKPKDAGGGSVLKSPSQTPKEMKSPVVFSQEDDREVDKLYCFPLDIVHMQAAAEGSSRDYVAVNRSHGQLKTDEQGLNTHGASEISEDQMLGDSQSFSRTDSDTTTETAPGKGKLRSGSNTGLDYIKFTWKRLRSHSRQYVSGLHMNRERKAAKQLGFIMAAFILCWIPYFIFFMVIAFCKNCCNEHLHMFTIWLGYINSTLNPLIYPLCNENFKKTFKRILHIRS
Chain of Acetylcholinesterase (Homo sapiens) (P22303 whole entry): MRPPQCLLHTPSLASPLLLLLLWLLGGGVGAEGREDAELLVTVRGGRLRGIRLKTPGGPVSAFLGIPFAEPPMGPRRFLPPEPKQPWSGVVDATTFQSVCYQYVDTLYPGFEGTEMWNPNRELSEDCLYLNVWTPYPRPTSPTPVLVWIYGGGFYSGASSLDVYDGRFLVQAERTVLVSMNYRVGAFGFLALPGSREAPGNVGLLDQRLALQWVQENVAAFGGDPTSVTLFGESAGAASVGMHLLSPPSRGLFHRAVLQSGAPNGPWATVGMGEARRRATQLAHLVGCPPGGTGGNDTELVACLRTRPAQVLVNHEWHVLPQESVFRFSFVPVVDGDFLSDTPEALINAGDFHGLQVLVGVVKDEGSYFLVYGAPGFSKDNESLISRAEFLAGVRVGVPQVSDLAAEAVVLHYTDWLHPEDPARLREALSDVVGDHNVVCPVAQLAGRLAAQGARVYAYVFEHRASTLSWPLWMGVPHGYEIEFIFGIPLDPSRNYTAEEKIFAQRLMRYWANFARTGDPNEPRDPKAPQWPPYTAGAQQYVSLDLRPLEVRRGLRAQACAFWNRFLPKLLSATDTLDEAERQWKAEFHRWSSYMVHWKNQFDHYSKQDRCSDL
Chain of Peroxisome proliferator-activated receptor gamma (Homo sapiens) (P37231 whole entry, the tested form may be a part): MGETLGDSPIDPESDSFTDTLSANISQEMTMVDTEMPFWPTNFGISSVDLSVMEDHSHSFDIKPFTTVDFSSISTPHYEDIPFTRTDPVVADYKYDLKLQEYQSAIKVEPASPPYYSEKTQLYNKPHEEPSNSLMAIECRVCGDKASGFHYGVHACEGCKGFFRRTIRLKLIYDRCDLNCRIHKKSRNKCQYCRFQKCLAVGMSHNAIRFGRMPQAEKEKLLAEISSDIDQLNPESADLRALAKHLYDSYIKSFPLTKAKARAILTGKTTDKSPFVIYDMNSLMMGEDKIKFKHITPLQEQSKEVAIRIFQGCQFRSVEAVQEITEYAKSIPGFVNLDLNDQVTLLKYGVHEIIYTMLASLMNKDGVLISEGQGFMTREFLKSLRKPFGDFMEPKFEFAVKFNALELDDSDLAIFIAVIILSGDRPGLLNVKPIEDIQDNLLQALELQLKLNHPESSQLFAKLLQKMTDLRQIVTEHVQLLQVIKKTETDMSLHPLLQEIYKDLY
Chain of Cannabinoid receptor 1 (Homo sapiens) (P21554 whole entry): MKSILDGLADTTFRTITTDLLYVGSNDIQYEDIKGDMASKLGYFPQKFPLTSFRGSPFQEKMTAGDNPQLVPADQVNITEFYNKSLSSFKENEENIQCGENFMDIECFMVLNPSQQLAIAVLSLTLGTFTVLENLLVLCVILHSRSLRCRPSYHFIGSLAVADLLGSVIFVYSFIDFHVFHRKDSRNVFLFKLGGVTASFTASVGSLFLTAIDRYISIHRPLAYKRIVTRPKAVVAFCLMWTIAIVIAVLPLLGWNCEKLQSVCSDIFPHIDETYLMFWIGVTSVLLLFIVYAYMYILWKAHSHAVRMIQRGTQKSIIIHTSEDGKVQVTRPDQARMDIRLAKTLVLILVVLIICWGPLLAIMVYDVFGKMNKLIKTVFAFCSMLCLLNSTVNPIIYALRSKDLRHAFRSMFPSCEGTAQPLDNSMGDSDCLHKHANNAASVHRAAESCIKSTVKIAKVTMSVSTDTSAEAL
Chain of Tyrosine-protein kinase Lck (Homo sapiens) (P06239 2-509 limits assumed): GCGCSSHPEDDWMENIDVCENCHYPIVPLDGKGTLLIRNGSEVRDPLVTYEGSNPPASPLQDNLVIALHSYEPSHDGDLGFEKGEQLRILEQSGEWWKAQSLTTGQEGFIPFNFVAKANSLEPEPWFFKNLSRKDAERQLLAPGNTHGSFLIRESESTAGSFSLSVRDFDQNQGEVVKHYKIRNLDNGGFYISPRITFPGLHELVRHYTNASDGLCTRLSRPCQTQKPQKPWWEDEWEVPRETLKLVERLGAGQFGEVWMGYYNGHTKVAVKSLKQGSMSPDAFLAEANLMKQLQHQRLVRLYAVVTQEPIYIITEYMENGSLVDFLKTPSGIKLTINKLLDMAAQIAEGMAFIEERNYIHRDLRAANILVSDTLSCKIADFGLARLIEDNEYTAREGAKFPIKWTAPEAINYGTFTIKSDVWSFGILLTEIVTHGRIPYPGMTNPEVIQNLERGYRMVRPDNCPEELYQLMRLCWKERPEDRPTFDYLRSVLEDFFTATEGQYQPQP

## N#Cc1cc(S(=O)(=O)Nc2ncns2)ccc1Oc1ccc(-c2cccc(C(F)(F)F)c2)cc1-c1ccnc(CNCCC2CCNCC2)c1
[1]
  microsomal CLint: < 8 µL/min/mg
[2]
  inhibition: 33.4%
[3]
  CL free: 4759 mL/min/kg
[4]
  fraction unbound at 2 µM: 0.002
Homo sapiens
  inhibition: 35%
[5]
  inhibition: 15%
[6]
  Activity: 6%
[7]
  inhibition: 21%
[8]
  inhibition: 21%
[9]
  Activity: 1%
Cytochrome P450 2C8
  IC50: 6.17 µM
[10]
  Activity: -49%
[11]
  inhibition: 40%
[12]
  inhibition: 43%
[13]
  inhibition: -2%
[14]
  inhibition: 7%
[15]
  Activity: 21%
[16]
  Activity: 2%
[17]
  Activity: 15%
[18]
  inhibition: 27%
[19]
  clearance: 67.2 mL/min/kg
[20]
  Activity: 7%
[21]
  inhibition: 99%
[22]
  inhibition: 29%
[23]
  Activity: -4%
